Screens (PubChem BioAssay)
p47phox inh = inhibitors of human p47phox binding | P14598 | p47phox/p22phox peptide binding, fluorescence polarization, 2 h | inhibition, % at 24.7 µM | 220,000 tested, 0.53% active;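 active means inhibition above about 30%, limit read from the data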
RBBP9 inhibitor = blocks human serine hydrolase RBBP9 | O75884 | recombinant RBBP9, FP-Rh probe fluorescence polarization | inhibition, % at 7.94 µM | 220,000 tested, 0.2% active | AID 1515;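 active means inhibition above the campaign mean of all tested compounds plus 3 SD, cut at about 14% in these data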
Target sequence (O75884 whole entry, looked up): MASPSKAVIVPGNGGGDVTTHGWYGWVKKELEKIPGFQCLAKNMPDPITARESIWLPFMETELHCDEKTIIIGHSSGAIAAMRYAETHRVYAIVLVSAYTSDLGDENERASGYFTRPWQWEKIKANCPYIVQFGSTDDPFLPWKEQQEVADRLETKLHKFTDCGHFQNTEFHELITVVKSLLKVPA
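Test system: recombinant human RBBP9; Timing: 30 min then 45 min, 25 °C; Detection: fluorescence polarization; Control set: RBBP9 with DMSO as uninhibited control, no-protein wells as full inhibition; Compound dosing: one concentration, 7.94 µM nominal, 0.794% DMSO; Probe or stimulus: FP-Rh activity-based probe, 375 nM before mixing.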
KCC2 mod = KCC2 (human) Cl- transport modulation; Q9H2X9; KCC2 cells, thallium flux FluoZin-2 fluorescence; B-score of Tl+ flux slope (higher = more flux/activation; lower = inhibition) at 10 µM; 190,000 tested, 2.2% active; AID 1456;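 active means thallium flux slope and its plate-corrected score both differing from the plate sample mean at a set confidence after two filtering rounds, in either direction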;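 further: slope of fluorescence scaled to starting intensity during 10 to 20 s after thallium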
ROMK mod = human ROMK K+ channel modulation, primary screen; 130,000 tested, 2% active; Tet-inducible ROMK, thallium flux fluorescence; actives lie on both sides; B-score at 10 µM; P48048;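 active means signal ratio slope over the read window, or its plate-corrected B-score, at least 3 SD from the plate mean, either direction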;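 further: B-score of the F/F0 ratio slope over 7 to 12 s after thallium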
WT yeast gro inh = growth inhibition of WT yeast, mitochondrial fusion screen. 190,000 tested, 2.1% active. inhibition, % at 10 µM. mitochondrial fusion phenotypic screen, WT strain; in the data active means inhibition above about 58%; tested in S. cerevisiae
14-3-3 Bad PPI = disrupts binding of bovine 14-3-3 zeta to phospho-Bad peptide | TR-FRET 14-3-3zeta/Dy647-pBad peptide displacement, 1 h | inhibition, % at 21.7 µM | 220,000 tested, 0.71% active | AID 781;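 active means inhibition above about 70%, limit read from the data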
Target sequence (P63103 whole entry, looked up): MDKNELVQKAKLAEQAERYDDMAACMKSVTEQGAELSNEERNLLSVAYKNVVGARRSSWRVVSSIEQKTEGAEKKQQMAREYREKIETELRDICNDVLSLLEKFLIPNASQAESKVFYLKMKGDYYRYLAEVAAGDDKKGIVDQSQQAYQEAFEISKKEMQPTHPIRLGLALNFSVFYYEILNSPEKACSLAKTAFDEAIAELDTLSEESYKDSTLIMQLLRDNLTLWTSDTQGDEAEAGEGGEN
Of the large screens only hits and unclear results are named; the others gave an inactive call; [ ] = dose if it differs, or a comment. This is a sample that favours compounds with a hit; in the whole collection about 5.8% have one here.

CCOC(=O)c1cnc2c(-c3ccccc3OC)c(C)nn2c1C	none
CCc1ccc2c(c1)c(N=NC1=NC(=O)CS1)c(O)n2C	KCC2 mod 9.4 (no result: ROMK mod)
Cc1ccc(-c2cc(-c3ccccc3)c(C#N)c(N)n2)o1	WT yeast gro inh 65 (no result: ROMK mod)
Cc1ccccc1C(=O)Nc1cccc(C(=O)N/N=C/c2cc(Cl)cc([N+](=O)[O-])c2O)c1	none
O=C(N=C1c2ccccc2CN1c1ccc(F)c(F)c1)c1cccnc1	14-3-3 Bad PPI 71
O=c1oc2cc(Oc3c([N+](=O)[O-])cc(C(F)(F)F)cc3[N+](=O)[O-])ccc2c2c1CCCC2	WT yeast gro inh 62
O=C(CCCSc1ccccc1)Nc1nc(-c2ccccn2)cs1	WT yeast gro inh 69
Cc1ccc(-c2csc3nc[nH]c(=S)c23)cc1	KCC2 mod 50, ROMK mod 10
Cc1cc(NC(=O)CSc2ccc(-c3cccc([N+](=O)[O-])c3)nn2)no1	none
NC(=O)COC(=O)c1ccccc1Oc1ccccc1	none
Cc1cc(C)n(CCc2nc(-c3ccc(C(C)(C)C)cc3)cs2)n1	WT yeast gro inh 74.7 (no result: ROMK mod)
Cc1cccc2sc(NC(=O)c3ccc(NS(=O)(=O)c4cccs4)cc3)nc12	WT yeast gro inh 67.2
CC(C)NC(=S)N/N=C/C1=CCC2CC1C2(C)C (centres undefined)	WT yeast gro inh 73
COc1cc(CN2CCNC(=O)C2CC(=O)N(Cc2nccn2C)C(C)C)cc(OC)c1 (centres undefined)	none (no result: ROMK mod, WT yeast gro inh)
O=C(CNc1cccc2ccccc12)N/N=C/c1ccc[nH]1	none (no result: WT yeast gro inh)
O=C(NC(=S)Nc1cccc(Cl)c1N1CCCC1)c1ccc(-c2cccc([N+](=O)[O-])c2)o1	KCC2 mod 3 (no result: ROMK mod)
COc1ccc(C2C(C#N)=C(C)NC3=C2S(=O)(=O)c2ccccc23)cc1 (centres undefined)	WT yeast gro inh 58
CCN(CC)c1ccc(/C=N/NC(=S)NCc2ccco2)cc1	WT yeast gro inh 67
Cc1cc(C)c(S(=O)(=O)NNC(=O)C2CCN(Cc3ccccc3)CC2)c(C)c1	none (no result: KCC2 mod, ROMK mod)
NC(=O)C(=O)N/N=C/c1cccc(C(F)(F)F)c1	none
CCC(C(=O)OC)n1c(-c2ccccc2)nc2ccccc2c1=O (centres undefined)	WT yeast gro inh 60 (no result: KCC2 mod)
COC(=O)c1ccc(NC(=O)Cn2nc(C)cc2C)cc1	none (no result: ROMK mod)
CNC(=S)N/N=C/c1cccc(OCc2ccccc2F)c1	WT yeast gro inh 67
N#C/C(=C/c1ccc(F)cc1)c1nnc(NC(=O)c2ccccc2)s1	none (no result: ROMK mod, WT yeast gro inh)
O=C(NCCCCc1ccccc1)C1CC(c2ccc(C(F)(F)F)cc2)=NO1 (centres undefined)	none (no result: RBBP9 inhibitor, ROMK mod, WT yeast gro inh)
Cc1nnc2n1CCCCC2	none (no result: ROMK mod, WT yeast gro inh)
COc1cc(/C=C/c2cc(C(F)(F)F)[nH]c(=O)n2)cc(OC)c1OC	none
Cc1cc(C)c2nc(N3CCCC(C(=O)NCCCN4CCOCC4)C3)sc2c1 (centres undefined)	none
Cc1ccc(Nc2nc(=O)c3cccnc3s2)cc1	none
CCOC(=O)c1ccc(NC(=S)NC(=O)COc2ccccc2)cc1	KCC2 mod 18 (no result: ROMK mod)
CCOC(=O)N1CCC(N2Cc3cccc(C(=O)Nc4ccc(CC)cc4)c3C2=O)CC1	WT yeast gro inh 69 (no result: ROMK mod)
O/N=C/c1cc(Br)cc(Br)c1OCc1ccccc1	WT yeast gro inh 60
CCCOc1ccc(NC(=O)CC2Nc3ccccc3NC2=O)cc1 (centres undefined)	none
CCCOc1ccc(-c2nc(C#N)c(N3CCC(C(N)=O)CC3)o2)cc1	WT yeast gro inh 94 (no result: ROMK mod)
O=C(NCc1cccnc1)Nc1cccc(F)c1	none
CS(=O)(=O)N1N=C(c2cccs2)CC1c1ccccc1 (centres undefined)	none (no result: ROMK mod, WT yeast gro inh)
CCC12CC3CC(C1)CC(C(=O)NNC(N)=O)(C3)C2	none (no result: ROMK mod, WT yeast gro inh)
CCOC(=O)c1ccc2[nH]c3c(c2c1)CCCC3C(=O)OCC (centres undefined)	none (no result: ROMK mod)
CN(C)S(=O)(=O)c1ccc(NC(=S)NC(=O)c2ccc(Br)o2)cc1	KCC2 mod 12.6, ROMK mod 2.43
COc1ccc(C)cc1NC(=O)C(=O)NNC(=O)COc1ccc(Cl)cc1	KCC2 mod 78, ROMK mod 7.1
CCCSc1nc(NCc2ccco2)c2c3c(sc2n1)COC(C)(C)C3	WT yeast gro inh 69.5 (no result: ROMK mod)
Cc1cccc2cc(/C=C3\N=C(c4ccccc4)OC3=O)c(N3CCOCC3)nc12	ROMK mod -5 (no result: KCC2 mod)
O=C(O)COc1ccccc1/C=N/NC(=O)CSc1nc2ccccc2n1Cc1ccc(Cl)cc1	none (no result: WT yeast gro inh)
